Converted amounts (≈) assume the structure as drawn.
Tests used:
Format in all cases: functional
Acinetobacter baumannii [1] = test: Antibacterial activity against Acinetobacter baumannii A891 assessed as mutant prevention concentration after overnight incubation
Pseudomonas aeruginosa [2] = test: Antibacterial activity against Pseudomonas aeruginosa P327 assessed as mutant prevention concentration after overnight incubation
Acinetobacter baumannii [3] = test: Antibacterial activity against Acinetobacter baumannii A898 assessed as mutant prevention concentration after overnight incubation
Escherichia coli [4] = test: Antibacterial activity against beta-lactamase-positive ESBL-negative Escherichia coli E437 assessed as mutant prevention concentration after overnight incubation
Procedure, shortened: (§1)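 Overnight growth on blood trypticase soy agar (35°C, air) was resuspended in 0.9% saline and counted on drug-free Mueller-Hinton agar. […] Colonies were retested by agar dilution to confirm mutants. MPC was the lowest concentration preventing resistant-mutant growth.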

Pseudomonas aeruginosa [5] = test: Antibacterial activity against Pseudomonas aeruginosa P353 assessed as mutant prevention concentration after overnight incubation
Pseudomonas aeruginosa [6] = test: Antibacterial activity against Pseudomonas aeruginosa P322 assessed as mutant prevention concentration after overnight incubation
Acinetobacter baumannii [7] = test: Antibacterial activity against Acinetobacter baumannii A912 assessed as mutant prevention concentration after overnight incubation
Klebsiella pneumoniae [8] = test: Antibacterial activity against beta-lactamase-positive ESBL-negative Klebsiella pneumoniae E481 assessed as mutant prevention concentration after overnight incubation; procedure, shortened: as §1
Pseudomonas aeruginosa [9] = test: Antibacterial activity against Pseudomonas aeruginosa P338 assessed as mutant prevention concentration after overnight incubation
Pseudomonas aeruginosa [10] = test: Antibacterial activity against Pseudomonas aeruginosa P373 assessed as mutant prevention concentration after overnight incubation
Klebsiella pneumoniae [11] = test: Antibacterial activity against beta-lactamase-positive ESBL-positive Klebsiella pneumoniae E478 assessed as mutant prevention concentration after overnight incubation; procedure, shortened: as §1
Klebsiella pneumoniae [12] = test: Antibacterial activity against beta-lactamase-positive ESBL-negative Klebsiella pneumoniae E474 assessed as mutant prevention concentration after overnight incubation; procedure, shortened: as §1
Klebsiella pneumoniae [13] = test: Antibacterial activity against beta-lactamase-negative Klebsiella pneumoniae E419 assessed as mutant prevention concentration after overnight incubation; procedure, shortened: as §1
Pseudomonas aeruginosa [14] = test: Antibacterial activity against Pseudomonas aeruginosa P363 assessed as mutant prevention concentration after overnight incubation
Acinetobacter baumannii [15] = test: Antibacterial activity against Acinetobacter baumannii A885 assessed as mutant prevention concentration after overnight incubation
Pseudomonas aeruginosa [16] = test: Antibacterial activity against Pseudomonas aeruginosa P319 assessed as mutant prevention concentration after overnight incubation
Pseudomonas aeruginosa [17] = test: Antibacterial activity against Pseudomonas aeruginosa P328 assessed as mutant prevention concentration after overnight incubation
Pseudomonas aeruginosa [18] = test: Antibacterial activity against Pseudomonas aeruginosa P370 assessed as mutant prevention concentration after overnight incubation
Escherichia coli [19] = test: Antibacterial activity against beta-lactamase-positive ESBL-positive Escherichia coli E458 assessed as mutant prevention concentration after overnight incubation; procedure, shortened: as §1
Pseudomonas aeruginosa [20] = test: Antibacterial activity against Pseudomonas aeruginosa P352 assessed as mutant prevention concentration after overnight incubation
Pseudomonas aeruginosa [21] = test: Antibacterial activity against Pseudomonas aeruginosa P369 assessed as mutant prevention concentration after overnight incubation
Klebsiella pneumoniae [22] = test: Antibacterial activity against beta-lactamase-positive ESBL-negative Klebsiella pneumoniae E472 assessed as mutant prevention concentration after overnight incubation; procedure, shortened: as §1
Acinetobacter baumannii [23] = test: Antibacterial activity against Acinetobacter baumannii A903 assessed as mutant prevention concentration after overnight incubation
Klebsiella pneumoniae [24] = test: Antibacterial activity against beta-lactamase-positive ESBL-positive Klebsiella pneumoniae E475 assessed as mutant prevention concentration after overnight incubation; procedure, shortened: as §1
Escherichia coli [25] = test: Antibacterial activity against beta-lactamase-positive ESBL-positive Escherichia coli E450 assessed as mutant prevention concentration after overnight incubation; procedure, shortened: as §1
Escherichia coli [26] = test: Antibacterial activity against beta-lactamase-positive ESBL-negative Escherichia coli E430 assessed as mutant prevention concentration after overnight incubation; procedure, shortened: as §1
Klebsiella pneumoniae [27] = test: Antibacterial activity against beta-lactamase-negative Klebsiella pneumoniae E417 assessed as mutant prevention concentration after overnight incubation
Pseudomonas aeruginosa [28] = test: Antibacterial activity against Pseudomonas aeruginosa P320 assessed as mutant prevention concentration after overnight incubation
Acinetobacter baumannii [29] = test: Antibacterial activity against Acinetobacter baumannii A894 assessed as mutant prevention concentration after overnight incubation
Acinetobacter baumannii [30] = test: Antibacterial activity against Acinetobacter baumannii A897 assessed as mutant prevention concentration after overnight incubation
Escherichia coli [31] = test: Antibacterial activity against beta-lactamase-negative Escherichia coli E345 assessed as mutant prevention concentration after overnight incubation
Escherichia coli [32] = test: Antibacterial activity against beta-lactamase-positive ESBL-negative Escherichia coli E412 assessed as mutant prevention concentration after overnight incubation; procedure, shortened: as §1
Escherichia coli [33] = test: Antibacterial activity against beta-lactamase-negative Escherichia coli E347 assessed as mutant prevention concentration after overnight incubation
Escherichia coli [34] = test: Antibacterial activity against beta-lactamase-negative Escherichia coli E344 assessed as mutant prevention concentration after overnight incubation
Klebsiella pneumoniae [35] = test: Antibacterial activity against beta-lactamase-positive ESBL-negative Klebsiella pneumoniae E477 incubated up to 7 days by agar dilution method; settings: E477, 168 h
Klebsiella pneumoniae [36] = test: Antibacterial activity against beta-lactamase-positive ESBL-positive Klebsiella pneumoniae E476 incubated up to 7 days by agar dilution method; settings: E476, 168 h
Escherichia coli [37] = test: Antibacterial activity against beta-lactamase-positive ESBL-negative Escherichia coli E430 incubated up to 7 days by agar dilution method; settings: E430, 168 h
Procedure, shortened: (§2)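 MIC by CLSI agar dilution, with quality-control strains in each run. Beta-lactamase status was set by 30 μg cefazolin Kirby-Bauer disk diffusion. ESBL status was set by cefotaxime and ceftazidime disks (30 μg) with and without clavulanic acid (10 μg).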

Klebsiella pneumoniae [38] = test: Antibacterial activity against beta-lactamase-negative Klebsiella pneumoniae E358 incubated up to 7 days by agar dilution method; settings: E358, 168 h
Klebsiella pneumoniae [39] = test: Antibacterial activity against beta-lactamase-positive ESBL-negative Klebsiella pneumoniae E472 incubated up to 7 days by agar dilution method; settings: E472, 168 h
Escherichia coli [40] = test: Antibacterial activity against beta-lactamase-negative Escherichia coli E350 […] by agar dilution method
Escherichia coli [41] = test: Antibacterial activity against beta-lactamase-positive ESBL-positive Escherichia coli E465 incubated up to 7 days by agar dilution method; settings: E465, 168 h; procedure, shortened: as §2
Klebsiella pneumoniae [42] = test: Antibacterial activity against beta-lactamase-positive ESBL-negative Klebsiella pneumoniae E479 incubated up to 7 days by agar dilution method; settings: E479, 168 h
Procedure, shortened: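 MPC determination: overnight cultures on blood trypticase soy agar at 35°C in air were resuspended in 0.9% saline, and CFU were counted on drug-free Mueller-Hinton agar. […] Growth was retested by agar dilution to confirm mutants. MPC was the lowest concentration preventing resistant-mutant growth.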

Escherichia coli [43] = test: Antibacterial activity against beta-lactamase-positive ESBL-negative Escherichia coli E415 incubated up to 7 days by agar dilution method; settings: E415, 168 h; procedure, shortened: as §2
Escherichia coli [44] = test: Antibacterial activity against beta-lactamase-negative Escherichia coli E347 incubated up to 7 days by agar dilution method; settings: E347, 168 h
Klebsiella pneumoniae [45] = test: Antibacterial activity against beta-lactamase-negative Klebsiella pneumoniae E360 incubated up to 7 days by agar dilution method; settings: E360, 168 h
Escherichia coli [46] = test: Antibacterial activity against beta-lactamase-positive ESBL-negative Escherichia coli E483 […] by agar dilution method

C[C@@H](O)[C@H]1C(=O)N2C(C(=O)O)=C(SCCNC=N)C[C@H]12 [IMIPENEM ANHYDROUS]
MPC (Acinetobacter baumannii [1]): 1 µg/mL | MPC (Pseudomonas aeruginosa [2]): 16 µg/mL | MPC (Acinetobacter baumannii [3]): 4 µg/mL | MPC (Escherichia coli [4]): 1 µg/mL | MPC (Pseudomonas aeruginosa [5]): 64 µg/mL | MPC (Pseudomonas aeruginosa [6]): 32 µg/mL | MPC (Acinetobacter baumannii [7]): 4 µg/mL | MPC (Klebsiella pneumoniae [8]): 16 µg/mL | MPC (Pseudomonas aeruginosa [9]): 16 µg/mL | MPC (Pseudomonas aeruginosa [10]): 32 µg/mL | MPC (Klebsiella pneumoniae [11]): 16 µg/mL | MPC (Klebsiella pneumoniae [12]): 16 µg/mL | MPC (Klebsiella pneumoniae [13]): 1 µg/mL | MPC (Pseudomonas aeruginosa [14]): 32 µg/mL | MPC (Acinetobacter baumannii [15]): 8 µg/mL | MPC (Pseudomonas aeruginosa [16]): 32 µg/mL | MPC (Pseudomonas aeruginosa [17]): 32 µg/mL | MPC (Pseudomonas aeruginosa [18]): 16 µg/mL | MPC (Escherichia coli [19]): 0.5 µg/mL | MPC (Pseudomonas aeruginosa [20]): 32 µg/mL | MPC (Pseudomonas aeruginosa [21]): 32 µg/mL | MPC (Klebsiella pneumoniae [22]): 32 µg/mL | MPC (Acinetobacter baumannii [23]): 1 µg/mL | MPC (Klebsiella pneumoniae [24]): 16 µg/mL | MPC (Escherichia coli [25]): 0.5 µg/mL | MPC (Escherichia coli [26]): 2 µg/mL | MPC (Klebsiella pneumoniae [27]): 0.5 µg/mL | MPC (Pseudomonas aeruginosa [28]): 32 µg/mL | MPC (Acinetobacter baumannii [29]): 1 µg/mL | MPC (Acinetobacter baumannii [30]): 1 µg/mL | MPC (Escherichia coli [31]): 0.5 µg/mL | MPC (Escherichia coli [32]): 1 µg/mL | MPC (Escherichia coli [33]): 0.5 µg/mL | MPC (Escherichia coli [34]): 0.5 µg/mL

C[C@@H](O)[C@H]1C(=O)N2C(C(=O)O)=C(S[C@@H]3CN[C@H](C(=O)N(C)C)C3)[C@H](C)[C@H]12 [MEROPENEM]
MPC (Acinetobacter baumannii [1]): 2 µg/mL | MPC (Pseudomonas aeruginosa [2]): 8 µg/mL | MPC (Acinetobacter baumannii [3]): 8 µg/mL | MIC (Klebsiella pneumoniae [35]): 2 µg/mL (≈ 5.22 µM) | MPC (Escherichia coli [4]): 0.125 µg/mL | MIC (Klebsiella pneumoniae [36]): 4 µg/mL (≈ 10.4 µM) | MIC (Escherichia coli [37]): 0.03 µg/mL (≈ 0.0782 µM) | MPC (Pseudomonas aeruginosa [5]): 8 µg/mL | MIC (Klebsiella pneumoniae [38]): 0.03 µg/mL (≈ 0.0782 µM) | MPC (Pseudomonas aeruginosa [6]): 16 µg/mL | MPC (Acinetobacter baumannii [7]): 4 µg/mL | MPC (Klebsiella pneumoniae [8]): 16 µg/mL | MPC (Pseudomonas aeruginosa [9]): >4 µg/mL | MPC (Pseudomonas aeruginosa [10]): >8 µg/mL | MPC (Klebsiella pneumoniae [11]): 8 µg/mL | MPC (Klebsiella pneumoniae [12]): 16 µg/mL | MPC (Klebsiella pneumoniae [13]): 0.125 µg/mL | MIC (Klebsiella pneumoniae [39]): 4 µg/mL (≈ 10.4 µM) | MIC (Escherichia coli [40]): 0.03 µg/mL (≈ 0.0782 µM) | MPC (Pseudomonas aeruginosa [14]): >8 µg/mL | MPC (Acinetobacter baumannii [15]): 8 µg/mL | MPC (Pseudomonas aeruginosa [16]): 8 µg/mL | MPC (Pseudomonas aeruginosa [17]): 16 µg/mL | MPC (Pseudomonas aeruginosa [18]): >4 µg/mL | MPC (Escherichia coli [19]): 0.125 µg/mL | MPC (Pseudomonas aeruginosa [20]): 8 µg/mL | MIC (Escherichia coli [41]): 0.06 µg/mL (≈ 0.156 µM) | MPC (Pseudomonas aeruginosa [21]): >4 µg/mL | MIC (Klebsiella pneumoniae [42]): 8 µg/mL (≈ 20.9 µM) | MPC (Klebsiella pneumoniae [22]): 32 µg/mL | MPC (Acinetobacter baumannii [23]): 8 µg/mL | MIC (Escherichia coli [43]): 0.06 µg/mL (≈ 0.156 µM) | MIC (Escherichia coli [44]): 0.03 µg/mL (≈ 0.0782 µM) | MIC (Klebsiella pneumoniae [45]): 0.03 µg/mL (≈ 0.0782 µM) | MPC (Klebsiella pneumoniae [24]): 32 µg/mL | MPC (Escherichia coli [25]): 0.06 µg/mL | MPC (Escherichia coli [26]): 0.125 µg/mL | MPC (Klebsiella pneumoniae [27]): 0.06 µg/mL | MIC (Escherichia coli [46]): 0.5 µg/mL (≈ 1.3 µM) | MPC (Pseudomonas aeruginosa [28]): >8 µg/mL | MPC (Acinetobacter baumannii [29]): 2 µg/mL | MPC (Acinetobacter baumannii [30]): 1 µg/mL | MPC (Escherichia coli [31]): 0.06 µg/mL | MPC (Escherichia coli [32]): 0.25 µg/mL | MPC (Escherichia coli [33]): 0.06 µg/mL | MPC (Escherichia coli [34]): 0.03 µg/mL

Source: ChEMBL document CHEMBL1255475, “Mutant prevention concentrations of four carbapenems against gram-negative rods” (2010)
